Data on eight compounds can be found in ChEMBL document CHEMBL1123603, “Synthesis of angiotensin II antagonists with variations in position 5” (J Med Chem, 1987).

The pA2 is a measure of antagonist potency on a negative log scale. Lower therefore signals lower antagonist potency.

Square brackets hold non-standard residues; d marks the D form. Peptide text beside a SMILES is read from it. * marks the point of attachment. Gly(cPent) = N[C@H](C(=O)O)C1CCCC1; Chg = N[C@H](C(=O)O)C1CCCCC1; Lac = C[C@H](O)C(=O)O; Glycolyl = O=C(CO)*; Sar = CNCC(=O)O

Test [1] has as its target Angiotensin II receptor (Oryctolagus cuniculus). Description: Antagonistic effect against Angiotensin II receptor in rabbit aortic strip.
Test [2] deals with Rattus norvegicus. Description: Tested in vivo on the angiotensin II induced rise of blood pressure after intravenous administration of 2.5 ug/kg in conscious rats. It is filed as functional. Summed up: (§1)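 Conscious, free-moving rats, carotid artery linked to a pressure transducer 24 h after surgery. One analogue per rat, in 0.9% NaCl with 5 g/L BSA, given as a 10-s iv bolus into the jugular vein. Doses 1.25–20 μg/kg in random order, one every 20 min. Maximal blood pressure rise recorded; 6 rats; ANOVA with Dunnett's test.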

Test [3] has as its system Rattus norvegicus. Description: Tested in vivo on the angiotensin II induced rise of blood pressure after intravenous administration of 10 ug/kg in conscious rats. Type of test: functional. A digest of the protocol: as §1
Test [4] has as its system Rattus norvegicus. Description: Tested in vivo on the angiotensin II induced rise of blood pressure after intravenous administration of 1.25 ug/kg in conscious rats. Type of test: functional. A digest of the protocol: as §1
In test [5] the target is T1, Angiotensin II receptor (Rattus norvegicus, UniProt P29089+P25095+P35351).
T1 sequence (P29089 whole entry): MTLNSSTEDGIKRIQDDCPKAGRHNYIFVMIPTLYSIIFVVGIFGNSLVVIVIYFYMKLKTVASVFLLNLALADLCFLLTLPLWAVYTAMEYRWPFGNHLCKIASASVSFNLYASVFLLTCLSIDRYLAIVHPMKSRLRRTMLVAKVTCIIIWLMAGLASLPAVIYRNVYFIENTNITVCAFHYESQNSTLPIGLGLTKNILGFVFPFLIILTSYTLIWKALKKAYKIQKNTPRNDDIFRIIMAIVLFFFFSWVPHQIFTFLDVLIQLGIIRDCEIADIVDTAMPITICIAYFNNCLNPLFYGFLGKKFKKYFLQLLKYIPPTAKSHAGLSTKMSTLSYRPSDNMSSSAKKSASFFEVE
T1 sequence (P25095 whole entry): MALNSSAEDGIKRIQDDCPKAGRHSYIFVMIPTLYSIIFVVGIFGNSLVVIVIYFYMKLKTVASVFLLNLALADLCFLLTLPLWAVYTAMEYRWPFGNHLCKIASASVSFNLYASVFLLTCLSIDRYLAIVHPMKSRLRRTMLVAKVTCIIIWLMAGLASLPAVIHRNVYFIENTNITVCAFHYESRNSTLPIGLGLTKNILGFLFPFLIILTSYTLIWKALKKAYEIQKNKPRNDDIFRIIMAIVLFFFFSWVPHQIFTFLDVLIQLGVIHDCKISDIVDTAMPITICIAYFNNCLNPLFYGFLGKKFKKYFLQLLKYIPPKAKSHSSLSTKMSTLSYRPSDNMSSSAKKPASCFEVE
T1 sequence (P35351 whole entry): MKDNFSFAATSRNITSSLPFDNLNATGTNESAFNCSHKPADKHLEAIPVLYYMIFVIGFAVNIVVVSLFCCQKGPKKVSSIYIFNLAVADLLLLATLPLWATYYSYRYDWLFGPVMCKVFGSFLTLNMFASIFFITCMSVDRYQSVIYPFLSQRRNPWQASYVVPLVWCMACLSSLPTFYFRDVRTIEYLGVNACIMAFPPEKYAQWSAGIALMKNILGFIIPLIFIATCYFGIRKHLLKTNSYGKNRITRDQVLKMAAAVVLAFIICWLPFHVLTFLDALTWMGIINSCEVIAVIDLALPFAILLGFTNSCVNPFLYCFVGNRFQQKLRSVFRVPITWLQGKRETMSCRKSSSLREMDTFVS
Description: Antagonistic effect against Angiotensin II receptor in zona glomerulosa. Type of test: functional. A digest of the protocol:
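Dispersed zona glomerulosa cells from male CFY rats, 250–300 g. Capsules digested with collagenase 2 mg/mL and DNase 0.1 mg/mL, 2 × 25 min at 37 °C. Cells 3.0–3.5 × 10⁶/mL in Krebs–Ringer glucose buffer, 5 g/L albumin. Antagonists 2 × 10⁻¹²–2 × 10⁻⁶ M, alone or with 2 × 10⁻⁸ M AII, duplicate or triplicate. Aldosterone by RIA after CHCl3 extraction; pA2 values.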

Test [6] relates to Rattus norvegicus. Description: Tested in vivo on the angiotensin II induced rise of blood pressure after intravenous administration of 20 ug/kg in conscious rats. It is filed as functional. A digest of the protocol:
as §1

Test [7] concerns Rattus norvegicus. Description: Tested in vivo on the angiotensin II induced rise of blood pressure after intravenous administration of 5 ug/kg in conscious rats. Type of test: functional. Summed up:
as §1

As to `CC[C@H](C)[C@H](NC(=O)[C@H](Cc1ccc(O)cc1)NC(=O)[C@@H](NC(=O)[C@H](CCCN=C(N)N)NC(=O)[C@H](C)O)C(C)C)C(=O)N[C@@H](Cc1c[nH]cn1)C(=O)N1CCC[C@H]1C(=O)O[C@@H](C)C(=O)O`, the pA2 in test [1] was 9.5; in test [5], 7.999. The Blood pressure was found to be 5.8 mmHg in test [2]; 10 mmHg in test [3]; 4.2 mmHg in test [4]; 16.7 mmHg in test [6]; 11.7 mmHg in test [7].

With `CNCC(=O)N[C@@H](CCCN=C(N)N)C(=O)N[C@H](C(=O)N[C@@H](Cc1ccc(O)cc1)C(=O)N[C@H](C(=O)N[C@@H](Cc1c[nH]cn1)C(=O)N1CCC[C@H]1C(=O)N[C@@H](C)C(=O)O)C1CCCC1)C(C)C`, the pA2 in test [1] came out at 9.42; in test [5], 9.933. Moreover, the Blood pressure was 10 mmHg in test [2]; 17.5 mmHg in test [3]; 5.8 mmHg in test [4]; 14.2 mmHg in test [6]; 10 mmHg in test [7].

In the case of `CNCC(=O)N[C@@H](CCCN=C(N)N)C(=O)N[C@H](C(=O)N[C@@H](Cc1ccc(O)cc1)C(=O)N[C@H](C(=O)N[C@@H](Cc1c[nH]cn1)C(=O)N1CCC[C@H]1C(=O)N[C@@H](C)C(=O)O)C1CCCCC1)C(C)C`, the values for the pA2 in test [1] and in test [5] were 11.18 and 9.981, respectively. The Blood pressure in test [2] is reported as 17.9 mmHg; in test [3], 16.4 mmHg; in test [4] it was 10.29 mmHg; in test [7], 16.9 mmHg.

For the compound `CC(C)[C@H](NC(=O)[C@H](CCCN=C(N)N)NC(=O)CO)C(=O)N[C@@H](Cc1ccc(O)cc1)C(=O)N[C@H](C(=O)N[C@@H](Cc1c[nH]cn1)C(=O)N1CCC[C@H]1C(=O)O[C@@H](C)C(=O)O)C1CCCCC1` (Glycolyl-RVY[Chg]HP[Lac]-OH), the results for the pA2 in test [1] and in test [5] were 9.53 and 8.614, respectively. Moreover, the Blood pressure in test [2] worked out at 7.5 mmHg; in test [3], 14.1 mmHg; in test [4], 6.7 mmHg; in test [6] it was 15.8 mmHg; in test [7], 17.5 mmHg.

`CC(C)[C@H](NC(=O)[C@H](CCCN=C(N)N)NC(=O)[C@H](C)O)C(=O)N[C@@H](Cc1ccc(O)cc1)C(=O)N[C@H](C(=O)N[C@@H](Cc1c[nH]cn1)C(=O)N1CCC[C@H]1C(=O)O[C@@H](C)C(=O)O)C1CCCC1` (H-[Lac]RVY[Gly(cPent)]HP[Lac]-OH): the pA2 in test [1] is given as 8.52; in test [5] it was 8.392. Further, the Blood pressure turned out to be 5 mmHg in test [2]; 10 mmHg in test [3]; 5.8 mmHg in test [4]; 15 mmHg in test [6]; 5 mmHg in test [7].

As to `CNCC(=O)N[C@@H](CCCN=C(N)N)C(=O)N[C@H](C(=O)N[C@@H](Cc1ccc(O)cc1)C(=O)N[C@H](C(=O)N[C@@H](Cc1c[nH]cn1)C(=O)N1CCC[C@H]1C(=O)O[C@@H](C)C(=O)O)C1CCCCC1)C(C)C` (H-[Sar]RVY[Chg]HP[Lac]-OH), the pA2 came out at 11.29 in test [1] and 10.39 in test [5]. The Blood pressure in test [2] is reported as 5.7 mmHg; in test [3], 8.6 mmHg; in test [4] it was 3.6 mmHg; in test [6], 8.3 mmHg; in test [7], 12.1 mmHg.

As for `CNCC(=O)N[C@@H](CCCN=C(N)N)C(=O)N[C@H](C(=O)N[C@@H](Cc1ccc(O)cc1)C(=O)N[C@H](C(=O)N[C@@H](Cc1c[nH]cn1)C(=O)N1CCC[C@H]1C(=O)O[C@@H](C)C(=O)O)C1CCCC1)C(C)C` (H-[Sar]RVY[Gly(cPent)]HP[Lac]-OH), the pA2 came to 11.09 in test [1] and 9.649 in test [5]. For the same compound, the Blood pressure was 10 mmHg in test [2]; 11.7 mmHg in test [3]; 5 mmHg in test [4]; 11.7 mmHg in test [6]; 9.2 mmHg in test [7].

As for `CNCC(=O)N[C@@H](CCCNC(=N)N)C(=O)N[C@H](C(=O)N[C@@H](Cc1ccc(O)cc1)C(=O)N[C@H](C(=O)N[C@@H](Cc1cnc[nH]1)C(=O)N1CCC[C@H]1C(=O)N[C@@H](C)C(=O)O)C(C)C)C(C)C` [SARALASIN], the Blood pressure was 9.3 mmHg in test [2]; 15 mmHg in test [3]; 7.9 mmHg in test [4]; 20 mmHg in test [6]; 12.1 mmHg in test [7].
